Results taken from ChEMBL document CHEMBL1131139, “Synthesis and antibacterial activity of ketolides (6-O-methyl-3-oxoerythromycin derivatives): a new class of antibacterials highly potent against macrolide-resistant and -susceptible respiratory pathogens” (1998).
In brackets after ≈: the same amount, converted by molar mass.

Experiments:
Assay type in all cases: functional
Escherichia coli = experiment: In vitro inhibitory activity against Escherichia coli (250 UC5)
Outline: (§1)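 Two-fold agar dilution on Mueller-Hinton agar (pH 7.4). Inoculum from overnight plate cultures suspended in Mueller-Hinton broth, adjusted to 10^9 CFU/mL, diluted 1:200 and spotted by multipoint inoculator at about 10^4 CFU/spot. Plates incubated 37 °C for 20 h. MIC taken as lowest concentration with no visible growth.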

Haemophilus influenzae [1] = experiment: In vitro inhibitory activity against Haemophilus influenzae (351CB12); outline: as §1
Haemophilus influenzae [2] = experiment: In vitro inhibitory activity against Haemophilus influenzae (351HT3); outline: as §1
[3] = tested on: Staphylococcus epidermidis; experiment: In vitro inhibitory activity against Staphylococcus epidermidis (EryRi 012GO11i); outline: as §1
Staphylococcus aureus [4] = experiment: In vitro inhibitory activity against Staphylococcus aureus (011UC4); outline: as §1
Staphylococcus aureus [5] = experiment: In vitro inhibitory activity against Staphylococcus aureus (EryRi 011GO25i); outline: as §1
Streptococcus pneumoniae [6] = experiment: In vitro inhibitory activity against Streptococcus pneumoniae (032UC1); outline: as §1
Streptococcus pneumoniae [7] = experiment: In vitro inhibitory activity against Streptococcus pneumoniae (EryRc 030SJ1); outline: as §1
Streptococcus pneumoniae [8] = experiment: In vitro inhibitory activity against Streptococcus pneumoniae (EryRi 030SJ5i); outline: as §1
Streptococcus pyogenes = experiment: In vitro inhibitory activity against Streptococcus pyogenes (02A1UC1); outline: as §1
Staphylococcus aureus [9] = experiment: In vitro inhibitory activity against Staphylococcus aureus (EryRc 011CB20); outline: as §1

| Structure (SMILES) | MIC (Escherichia coli) | MIC (Haemophilus influenzae [1]) | MIC (Haemophilus influenzae [2]) | MIC [3] | MIC (Staphylococcus aureus [4]) | MIC (Staphylococcus aureus [5]) | MIC (Streptococcus pneumoniae [6]) | MIC (Streptococcus pneumoniae [7]) | MIC (Streptococcus pneumoniae [8]) | MIC (Streptococcus pyogenes) | MIC (Staphylococcus aureus [9]) |
| --- | --- | --- | --- | --- | --- | --- | --- | --- | --- | --- | --- |
| CCCNCCO/N=C1\[C@H](C)C[C@@](C)(OC)[C@H](O[C@@H]2O[C@H](C)C[C@H](N(C)C)[C@H]2O)[C@@H](C)C(=O)[C@@H](C)C(=O)O[C@H](CC)[C@@](C)(O)[C@H](O)[C@H]1C | 40 µg/mL (≈ 58.1 µM) | 10 µg/mL (≈ 14.5 µM) | 40 µg/mL (≈ 58.1 µM) | 0.15 µg/mL (≈ 0.218 µM) | 0.15 µg/mL (≈ 0.218 µM) | 0.3 µg/mL (≈ 0.436 µM) | 10 µg/mL (≈ 14.5 µM) | 40 µg/mL (≈ 58.1 µM) | 1.2 µg/mL (≈ 1.74 µM) | 0.04 µg/mL (≈ 0.0581 µM) | 40 µg/mL (≈ 58.1 µM) |
| CC[C@H]1OC(=O)[C@H](C)C(=O)[C@H](C)[C@@H](O[C@@H]2O[C@H](C)C[C@H](N(C)C)[C@H]2O)[C@](C)(OC)C[C@@H](C)C(=O)[C@H](C)[C@H]2N(CCCCc3ccccc3)C(=O)O[C@]12C | 40 µg/mL (≈ 53.7 µM) | 2.5 µg/mL (≈ 3.36 µM) | 1.2 µg/mL (≈ 1.61 µM) | 0.04 µg/mL (≈ 0.0537 µM) | 0.08 µg/mL (≈ 0.107 µM) | 0.15 µg/mL (≈ 0.201 µM) | 0.02 µg/mL (≈ 0.0268 µM) | 0.15 µg/mL (≈ 0.201 µM) | 0.3 µg/mL (≈ 0.403 µM) | 0.02 µg/mL (≈ 0.0268 µM) | 40 µg/mL (≈ 53.7 µM) |
| CC[C@H]1OC(=O)[C@H](C)C(=O)[C@H](C)[C@@H](O[C@@H]2O[C@H](C)C[C@H](N(C)C)[C@H]2O)[C@](C)(OC)C[C@@H](C)/C(=N\OC2CCNC2)[C@H](C)[C@@H](O)[C@]1(C)O (stereo not given in full) | 40 µg/mL (≈ 59.5 µM) | 5 µg/mL (≈ 7.44 µM) | 10 µg/mL (≈ 14.9 µM) | 6 µg/mL (≈ 8.93 µM) | 0.15 µg/mL (≈ 0.223 µM) | 5 µg/mL (≈ 7.44 µM) | 0.02 µg/mL (≈ 0.0298 µM) | 10 µg/mL (≈ 14.9 µM) | 40 µg/mL (≈ 59.5 µM) | 0.04 µg/mL (≈ 0.0595 µM) | 40 µg/mL (≈ 59.5 µM) |
| CC[C@H]1OC(=O)[C@H](C)C(=O)[C@H](C)[C@@H](O[C@@H]2O[C@H](C)C[C@H](N(C)C)[C@H]2O)[C@](C)(OC)C[C@@H](C)/C(=N\OC[C@@H](N)C(=O)OC)[C@H](C)[C@@H](O)[C@]1(C)O | 40 µg/mL (≈ 56.8 µM) | 40 µg/mL (≈ 56.8 µM) | 40 µg/mL (≈ 56.8 µM) | 2.5 µg/mL (≈ 3.55 µM) | 1.2 µg/mL (≈ 1.7 µM) | 10 µg/mL (≈ 14.2 µM) | 0.6 µg/mL (≈ 0.852 µM) | 40 µg/mL (≈ 56.8 µM) | 20 µg/mL (≈ 28.4 µM) | 0.6 µg/mL (≈ 0.852 µM) | 40 µg/mL (≈ 56.8 µM) |

Second part, the molecule after the results:

| MIC (Escherichia coli) | MIC (Haemophilus influenzae [1]) | MIC (Haemophilus influenzae [2]) | MIC [3] | MIC (Staphylococcus aureus [4]) | MIC (Staphylococcus aureus [5]) | MIC (Streptococcus pneumoniae [6]) | MIC (Streptococcus pneumoniae [7]) | MIC (Streptococcus pneumoniae [8]) | MIC (Streptococcus pyogenes) | MIC (Staphylococcus aureus [9]) | Structure (SMILES) |
| --- | --- | --- | --- | --- | --- | --- | --- | --- | --- | --- | --- |
| 40 µg/mL (≈ 53.6 µM) | 1.2 µg/mL (≈ 1.61 µM) | 2.5 µg/mL (≈ 3.35 µM) | 0.3 µg/mL (≈ 0.402 µM) | 0.08 µg/mL (≈ 0.107 µM) | 0.6 µg/mL (≈ 0.804 µM) | 0.02 µg/mL (≈ 0.0268 µM) | 40 µg/mL (≈ 53.6 µM) | 0.6 µg/mL (≈ 0.804 µM) | 0.04 µg/mL (≈ 0.0536 µM) | 40 µg/mL (≈ 53.6 µM) | CC[C@H]1OC(=O)[C@H](C)C(=O)[C@H](C)[C@@H](O[C@@H]2O[C@H](C)C[C@H](N(C)C)[C@H]2O)[C@](C)(OC)C[C@@H](C)C(=O)[C@H](C)[C@H]2N(CCCNc3ccccc3)C(=O)O[C@]12C |
| 40 µg/mL (≈ 54.4 µM) | 40 µg/mL (≈ 54.4 µM) | 40 µg/mL (≈ 54.4 µM) | 5 µg/mL (≈ 6.79 µM) | 0.6 µg/mL (≈ 0.815 µM) | 5 µg/mL (≈ 6.79 µM) | 0.15 µg/mL (≈ 0.204 µM) | 40 µg/mL (≈ 54.4 µM) | 40 µg/mL (≈ 54.4 µM) | 0.6 µg/mL (≈ 0.815 µM) | 40 µg/mL (≈ 54.4 µM) | CC[C@H]1OC(=O)[C@H](C)C(=O)[C@H](C)[C@@H](O[C@@H]2O[C@H](C)C[C@H](N(C)C)[C@H]2O)[C@](C)(OC)C[C@@H](C)/C(=N\OCCNCc2ccccc2)[C@H](C)[C@@H](O)[C@]1(C)O |
| 40 µg/mL (≈ 63.7 µM) | 10 µg/mL (≈ 15.9 µM) | 10 µg/mL (≈ 15.9 µM) | 1.2 µg/mL (≈ 1.91 µM) | 1.2 µg/mL (≈ 1.91 µM) | 1.2 µg/mL (≈ 1.91 µM) | 0.08 µg/mL (≈ 0.127 µM) | 40 µg/mL (≈ 63.7 µM) | 40 µg/mL (≈ 63.7 µM) | 0.15 µg/mL (≈ 0.239 µM) | 40 µg/mL (≈ 63.7 µM) | CC[C@H]1OC(=O)[C@H](C)C(=O)[C@H](C)[C@@H](O[C@@H]2O[C@H](C)C[C@H](N(C)C)[C@H]2O)[C@](C)(OC)C[C@@H](C)C(=O)[C@H](C)[C@H]2N(N)C(=O)O[C@]12C |
| 40 µg/mL (≈ 46.9 µM) | 10 µg/mL (≈ 11.7 µM) | 40 µg/mL (≈ 46.9 µM) | 0.6 µg/mL (≈ 0.704 µM) | 0.6 µg/mL (≈ 0.704 µM) | 0.3 µg/mL (≈ 0.352 µM) | 0.3 µg/mL (≈ 0.352 µM) | 5 µg/mL (≈ 5.87 µM) | 0.3 µg/mL (≈ 0.352 µM) | 0.04 µg/mL (≈ 0.0469 µM) | 20 µg/mL (≈ 23.5 µM) | CC[C@H]1OC(=O)[C@H](C)C(=O)[C@H](C)[C@@H](O[C@@H]2O[C@H](C)C[C@H](N(C)C)[C@H]2O)[C@](C)(OC)C[C@@H](C)/C(=N\O[C@@H]2CCCN(Cc3ccc(-c4ccccc4)cc3)C2)[C@H](C)[C@@H](O)[C@]1(C)O |
| 40 µg/mL | 40 µg/mL | 40 µg/mL | 40 µg/mL | 40 µg/mL | 40 µg/mL | 40 µg/mL | 40 µg/mL | 40 µg/mL | 40 µg/mL | 40 µg/mL | CC[C@H]1OC(=O)[C@H](C)C(=O)[C@H](C)[C@@H](O[C@@H]2O[C@H](C)C[C@H](N(C)C)[C@H]2O)[C@](C)(OC)C[C@@H](C)/C(=N\OC[C@@H](N)C(=O)[O-])[C@H](C)[C@@H](O)[C@]1(C)O.[K+] |
| 40 µg/mL (≈ 48.4 µM) | 1.2 µg/mL (≈ 1.45 µM) | 1.2 µg/mL (≈ 1.45 µM) | 0.04 µg/mL (≈ 0.0484 µM) | 0.08 µg/mL (≈ 0.0968 µM) | 0.08 µg/mL (≈ 0.0968 µM) | 0.02 µg/mL (≈ 0.0242 µM) | 0.6 µg/mL (≈ 0.726 µM) | 0.02 µg/mL (≈ 0.0242 µM) | 0.02 µg/mL (≈ 0.0242 µM) | 40 µg/mL (≈ 48.4 µM) | CC[C@H]1OC(=O)[C@H](C)C(=O)[C@H](C)[C@@H](O[C@@H]2O[C@H](C)C[C@H](N(C)C)[C@H]2O)[C@](C)(OC)C[C@@H](C)C(=O)[C@H](C)[C@H]2N(CCCCc3ccnc4ccc(OC)cc34)C(=O)O[C@]12C |
